Measurements published in ChEMBL document CHEMBL1128440 (J Med Chem, 1995).
Values joined by “and” are separate entries in the source; they are usually repeats but may differ in a detail not shown here. Equal entries are not always repeated.

Key:
[1] = molecular target: T1, Progesterone receptor (Homo sapiens) (UniProt P06401); assay: Nonspecific binding affinity against progesterone receptor was estimated relative to compound R5020
T1 sequence (whole entry): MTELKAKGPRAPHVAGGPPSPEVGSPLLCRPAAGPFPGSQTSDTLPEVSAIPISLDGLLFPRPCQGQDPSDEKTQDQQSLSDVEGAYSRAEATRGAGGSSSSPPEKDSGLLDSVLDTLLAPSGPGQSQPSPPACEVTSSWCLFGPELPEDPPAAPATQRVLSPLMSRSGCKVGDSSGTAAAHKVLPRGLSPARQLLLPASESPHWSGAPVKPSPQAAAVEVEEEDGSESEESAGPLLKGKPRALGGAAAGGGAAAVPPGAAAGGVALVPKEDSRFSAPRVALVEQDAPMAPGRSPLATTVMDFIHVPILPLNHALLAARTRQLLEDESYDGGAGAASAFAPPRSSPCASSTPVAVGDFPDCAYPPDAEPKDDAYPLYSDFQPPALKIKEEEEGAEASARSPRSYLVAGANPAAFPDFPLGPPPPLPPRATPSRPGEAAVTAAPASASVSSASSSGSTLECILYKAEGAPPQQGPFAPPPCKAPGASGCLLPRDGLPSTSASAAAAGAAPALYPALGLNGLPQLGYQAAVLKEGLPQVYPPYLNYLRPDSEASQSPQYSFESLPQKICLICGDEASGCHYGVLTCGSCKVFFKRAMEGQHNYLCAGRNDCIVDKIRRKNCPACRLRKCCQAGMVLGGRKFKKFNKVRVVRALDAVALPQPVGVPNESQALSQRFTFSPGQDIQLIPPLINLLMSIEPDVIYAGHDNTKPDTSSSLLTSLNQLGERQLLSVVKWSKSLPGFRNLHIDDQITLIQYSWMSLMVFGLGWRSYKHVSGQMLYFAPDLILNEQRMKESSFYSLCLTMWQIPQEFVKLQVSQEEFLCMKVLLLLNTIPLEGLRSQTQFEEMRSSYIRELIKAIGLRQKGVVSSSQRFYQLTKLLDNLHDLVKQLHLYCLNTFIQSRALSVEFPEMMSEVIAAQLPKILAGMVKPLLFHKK

[2] = Partition coefficient (logP); type: physicochemical; details: octanol/water
How it was run: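 log P(o/w) (octanol/water) estimated by a reversed-phase HPLC method.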

[3] = molecular target: T1, Progesterone receptor (Homo sapiens); assay: Binding selectivity index as the ratio of RBA value to that of NSB value.
How it was run: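 BSI calculated as the ratio of RBA to NSB.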

[4] = molecular target: T1, Progesterone receptor (Homo sapiens); assay: Relative binding affinity against progesterone receptor at 0 degree Celsius determined in a competitive radiometric binding assay (R5020=100%).
How it was run: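 Competitive radiometric binding at 0 °C against tritium-labeled R5020 as the standard (RBA = 100). Values are the average of two experiments.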

NSB [1]	logP [2]	logP ([2]; read-out: logP)	BSI [3]	RBA [4]	SMILES
1.2 and 0.86	3.9	4.23			CC1(c2ccco2)O[C@@H]2CC3C4CCC5=CC(=O)CC[C@@H]5C4CC[C@]3(C)[C@]2(C(=O)CO)O1 (some centres not stated)
4.36		5.48	65	282	CC1(c2ccc(F)cc2)O[C@@H]2CC3C4CCC5=CC(=O)CC[C@@H]5C4CC[C@]3(C)[C@]2(C(=O)CF)O1 (some centres not stated)
